# Measured values from ChEMBL document CHEMBL1125281, “Identification and synthesis of a receptor binding site of human anaphylatoxin C5a” (J Med Chem, 1991).
# Where a SMILES comes first, the peptide text is derived from it. Bridges are numbered along the chain shown (N, C = ends). The star is where a group is joined. Acm = CC(=O)NC*
# Legend:
# [1] = target: T1, C5a anaphylatoxin chemotactic receptor 1 (Homo sapiens, UniProt P21730); assay: Inhibition of [125I]C5a binding to C5a anaphylatoxin chemotactic receptor in PMNL intact cells; inactive; assay type: cell-based
# T1 sequence (P21730 whole entry): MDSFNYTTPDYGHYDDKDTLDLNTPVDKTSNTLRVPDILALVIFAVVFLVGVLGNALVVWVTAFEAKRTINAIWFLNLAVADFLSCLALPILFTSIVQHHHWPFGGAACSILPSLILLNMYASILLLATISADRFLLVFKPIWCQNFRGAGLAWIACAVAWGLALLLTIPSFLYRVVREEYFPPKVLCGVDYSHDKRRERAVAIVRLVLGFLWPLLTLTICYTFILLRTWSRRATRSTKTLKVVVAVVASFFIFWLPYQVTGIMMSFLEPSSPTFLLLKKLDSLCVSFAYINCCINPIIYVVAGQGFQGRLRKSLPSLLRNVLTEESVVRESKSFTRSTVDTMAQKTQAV
# Procedure, shortened: (§1)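 Intact human PMNL isolated from peripheral blood by one-step density centrifugation. Cells incubated 20 min at 23 °C with [125I]C5a (1 × 10⁻⁹ M), test peptide and protease inhibitors. Cells separated from free ligand by centrifugation through silicone oil at 10000g; pellet γ counts read.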
# [2] = target: T1, C5a anaphylatoxin chemotactic receptor 1; assay: Compound was tested for the inhibition of [125I]C5a binding to C5a anaphylatoxin chemotactic receptor in PMNL membranes; inactive; assay type: cell membranes
# [3] = target: T1, C5a anaphylatoxin chemotactic receptor 1; assay: Inhibition of [125I]C5a binding to C5a anaphylatoxin chemotactic receptor in PMNL membranes; assay type: cell membranes
# [4] = target: T1, C5a anaphylatoxin chemotactic receptor 1; assay: Compound was tested for the inhibition of [125I]C5a binding to C5a anaphylatoxin chemotactic receptor binding to PMNL membranes.
# [5] = target: T2, C5a anaphylatoxin chemotactic receptor 1 (Homo sapiens) (UniProt P21730); assay: Compound was tested for the inhibition of [125I]C5a binding to C5a anaphylatoxin chemotactic receptor in PMNL membranes.; assay type: cell membranes; conditions: concentration not given here
# T2 sequence (whole entry): T1 sequence (P21730 whole entry)
# [6] = target: T1, C5a anaphylatoxin chemotactic receptor 1; assay: Inhibition of [125I]-C5a anaphylatoxin chemotactic receptor binding to PMNL membranes.
# [7] = target: T2, C5a anaphylatoxin chemotactic receptor 1 (Homo sapiens); assay: Compound was tested for the inhibition of [125I]C5a anaphylatoxin chemotactic receptor binding to PMNL intact cells at a concentration of 0.1-1 mM.; assay type: cell-based
# [8] = target: T1, C5a anaphylatoxin chemotactic receptor 1; assay: Compound was tested for the inhibition of [125I]C5a anaphylatoxin chemotactic receptor binding to PMNL membranes at a concentration of 0.1-1 mM
# [9] = target: T1, C5a anaphylatoxin chemotactic receptor 1; assay: Inhibition of [125I]C5a binding to anaphylatoxin chemotactic receptor of PMNL membranes
# [10] = target: T1, C5a anaphylatoxin chemotactic receptor 1; assay: Inhibition of [125I]C5a binding to anaphylatoxin chemotactic receptor of PMNL cells; assay type: cell-based; procedure, shortened: as §1
structure (smiles),measurement,setting,value
CSCC[C@H](NC(=O)[C@H](CC(=O)O)NC(C)=O)C(=O)N[C@@H](CCC(N)=O)C(=O)N[C@@H](CC(C)C)C(=O)NCC(=O)N[C@@H](CCCN=C(N)N)C(=O)O (Ac-DMQLGR-OH),Ki,[1],Not Active
same,Ki,[2],Not Active
CSCC[C@H](NC(=O)[C@H](CC(=O)O)NC(=O)[C@H](CCCCN)NC(=O)[C@H](Cc1c[nH]cn1)NC(C)=O)C(=O)N[C@@H](CCC(N)=O)C(=O)N[C@@H](CC(C)C)C(=O)NCC(=O)N[C@@H](CCCN=C(N)N)C(=O)O (Ac-HKDMQLGR-OH),Ki,[1],Not Active
CSCC[C@H](NC(=O)[C@H](CC(=O)O)NC(=O)[C@H](CCCCN)NC(=O)[C@H](Cc1cnc[nH]1)NC(C)=O)C(=O)N[C@@H](CCC(N)=O)C(=O)N[C@@H](CC(C)C)C(=O)NCC(=O)N[C@@H](CCCNC(=N)N)C(=O)O (Ac-HKDMQLGR-OH),Ki,[3],150 µM
CC[C@H](C)[C@H](NC(C)=O)C(=O)N[C@@H](CO)C(=O)N[C@@H](Cc1c[nH]cn1)C(=O)N[C@@H](CCCCN)C(=O)N[C@@H](CC(=O)O)C(=O)N[C@@H](CCSC)C(=O)N[C@@H](CCC(N)=O)C(=O)N[C@@H](CC(C)C)C(=O)N[C@@H](CCCN=C(N)N)C(=O)NCC(=O)N[C@@H](CCCN=C(N)N)C(=O)O (Ac-ISHKDMQLRGR-OH),Ki,[4],100 µM
same,Ki,[1],Not Active
CSCC[C@H](NC(=O)[C@H](CC(=O)O)NC(=O)[C@H](CCCCN)NC(C)=O)C(=O)N[C@@H](CCC(N)=O)C(=O)N[C@@H](CC(C)C)C(=O)NCC(=O)N[C@@H](CCCN=C(N)N)C(=O)O (Ac-KDMQLGR-OH),Ki,[1],Not Active
same,inhibition,[5],30%
CC[C@H](C)[C@H](NC(=O)[C@H](CCSC)NC(C)=O)C(=O)N[C@@H](CCCCN)C(=O)N[C@@H](C)C(=O)N[C@@H](Cc1ccccc1)C(=O)N[C@H](C(=O)N[C@@H](CCC(=O)O)C(=O)N[C@@H](CCSC)C(=O)N[C@@H](CCSC)C(=O)N[C@H](C(=O)N[C@H](C(=O)N[C@@H](C)C(=O)N[C@@H](CO)C(=O)N[C@@H](CCC(N)=O)C(=O)N[C@@H](CC(C)C)C(=O)N[C@@H](CCCN=C(N)N)C(=O)N[C@@H](C)C(=O)N[C@@H](CC(N)=O)C(=O)N[C@H](C(=O)N[C@@H](CO)C(=O)N[C@@H](Cc1c[nH]cn1)C(=O)N[C@@H](CCCCN)C(=O)N[C@@H](CC(=O)O)C(=O)N[C@@H](CCSC)C(=O)N[C@@H](CCC(N)=O)C(=O)N[C@@H](CC(C)C)C(=O)NCC(=O)N[C@@H](CCCN=C(N)N)C(=O)O)[C@@H](C)CC)C(C)C)C(C)C)[C@@H](C)O (Ac-MIKAFTEMMVVASQLRANISHKDMQLGR-OH),Ki,[6],100 µM
same,inhibition,[7],> 20%
CC[C@H](C)[C@H](NC(=O)[C@H](CC(N)=O)NC(=O)[C@H](C)NC(=O)[C@H](CCCNC(=N)N)NC(=O)[C@H](CC(C)C)NC(=O)[C@H](CCC(N)=O)NC(=O)[C@H](CO)NC(=O)[C@H](C)NC(=O)[C@@H](NC(=O)[C@@H](NC(=O)[C@H](CCSC)NC(C)=O)C(C)C)C(C)C)C(=O)N[C@@H](CO)C(=O)N[C@@H](Cc1cnc[nH]1)C(=O)N[C@@H](CCCCN)C(=O)N[C@@H](CC(=O)O)C(=O)N[C@@H](CCSC)C(=O)N[C@@H](CCC(N)=O)C(=O)N[C@@H](CC(C)C)C(=O)NCC(=O)N[C@@H](CCCNC(=N)N)C(=O)O (Ac-MVVASQLRANISHKDMQLGR-OH),Ki,[6],50 µM
CC[C@H](C)[C@H](NC(=O)[C@H](CC(N)=O)NC(=O)[C@H](C)NC(=O)[C@H](CCCNC(=N)N)NC(=O)[C@H](CC(C)C)NC(=O)[C@H](CCC(N)=O)NC(=O)[C@H](CO)NC(=O)[C@H](C)NC(=O)[C@@H](NC(=O)[C@@H](NC(=O)[C@H](CCSC)NC(=O)[C@H](CCSC)NC(=O)[C@H](CCC(=O)O)NC(=O)[C@@H](NC(=O)[C@@H](N)Cc1ccccc1)[C@@H](C)O)C(C)C)C(C)C)C(=O)N[C@@H](CO)C(=O)N[C@@H](Cc1cnc[nH]1)C(=O)N[C@@H](CCCCN)C(=O)N[C@@H](CC(=O)O)C(=O)N[C@@H](CCSC)C(=O)N[C@@H](CCC(N)=O)C(=O)N[C@@H](CC(C)C)C(=O)NCC(=O)N[C@@H](CCCNC(=N)N)C(=O)O (H-FTEMMVVASQLRANISHKDMQLGR-OH),Ki,[6],100 µM
CC[C@H](C)[C@H](NC(=O)[C@H](CC(N)=O)NC(=O)[C@H](C)NC(=O)[C@H](CCCN=C(N)N)NC(=O)[C@H](CC(C)C)NC(=O)[C@H](CCC(N)=O)NC(=O)[C@H](CO)NC(=O)[C@H](C)NC(=O)[C@@H](NC(=O)[C@@H](NC(=O)[C@H](CCSC)NC(=O)[C@H](CCSC)NC(=O)[C@H](CCC(=O)O)NC(=O)[C@@H](NC(=O)[C@@H](N)Cc1ccccc1)[C@@H](C)O)C(C)C)C(C)C)C(=O)N[C@@H](CO)C(=O)N[C@@H](Cc1c[nH]cn1)C(=O)N[C@@H](CCCCN)C(=O)N[C@@H](CC(=O)O)C(=O)N[C@@H](CCSC)C(=O)N[C@@H](CCC(N)=O)C(=O)N[C@@H](CC(C)C)C(=O)NCC(=O)N[C@@H](CCCN=C(N)N)C(=O)O (H-FTEMMVVASQLRANISHKDMQLGR-OH),inhibition,[7],> 20%
CSCC[C@H](NC(=O)[C@H](CC(=O)O)NC(=O)[C@H](CCCCN)NC(=O)[C@@H](N)Cc1c[nH]cn1)C(=O)N[C@@H](CCC(N)=O)C(=O)N[C@@H](CC(C)C)C(=O)NCC(=O)N[C@@H](CCCN=C(N)N)C(=O)O (H-HKDMQLGR-OH),Ki,[1],Not Active
same,Ki,[3],300 µM
CC[C@H](C)[C@H](NC(=O)[C@H](CC(N)=O)NC(=O)[C@H](C)NC(=O)[C@H](CCCNC(=N)N)NC(=O)[C@H](CC(C)C)NC(=O)[C@H](CCC(N)=O)NC(=O)[C@@H](N)CO)C(=O)N[C@@H](CO)C(=O)N[C@@H](Cc1cnc[nH]1)C(=O)N[C@@H](CCCCN)C(=O)N[C@@H](CC(=O)O)C(=O)N[C@@H](CCSC)C(=O)N[C@@H](CCC(N)=O)C(=O)N[C@@H](CC(C)C)C(=O)NCC(=O)N[C@@H](CCCNC(=N)N)C(=O)O (H-SQLRANISHKDMQLGR-OH),Ki,[8],300 µM
CC(=O)NCSC[C@H](NC(=O)[C@H](C)NC(=O)[C@H](CCCCN)NC(=O)[C@H](CCCCN)NC(=O)[C@@H](NC(=O)[C@@H](NC(=O)[C@@H](N)CO)C(C)C)C(C)C)C(=O)N[C@@H](Cc1ccc(O)cc1)C(=O)N[C@@H](CC(=O)O)C(=O)NCC(=O)N[C@@H](C)C(=O)O (H-SVVKKAC(Acm)YDGA-OH),Ki,[9],Not Active
same,Ki,[10],Not Active
CC[C@H](C)[C@@H]1NC(=O)[C@H](CCC(=O)O)NC(=O)[C@H](CCC(=O)O)NC(=O)[C@@H](NC(=O)[C@H](CCCCN)NC(=O)[C@H](CCCCN)NC(=O)[C@H](CCC(N)=O)NC(=O)[C@H](CC(C)C)NC(=O)[C@@H](N)[C@@H](C)O)CSSC[C@@H](C(=O)N[C@@H](Cc2ccc(O)cc2)C(=O)N[C@@H](CC(=O)O)C(=O)NCC(=O)N[C@@H](C)C(=O)O)NC(=O)[C@H](C)NC(=O)[C@H](CCCCN)NC(=O)[C@H](CCCCN)NC(=O)[C@H](C(C)C)NC(=O)[C@H](C(C)C)NC(=O)[C@H](CO)NC(=O)[C@H](Cc2c[nH]cn2)NC(=O)[C@H](CCCCN)NC(=O)[C@H](Cc2ccc(O)cc2)NC(=O)[C@H](CCCCN)NC(=O)[C@H](C)NC(=O)[C@H](C)NC1=O (H-TLQKKCEEIAAKYKHSVVKKACYDGA-OH; disulfide 6-22),Ki,[9],Not Active
same,Ki,[10],Not Active
CC[C@H](C)[C@H](NC(=O)[C@H](CCC(=O)O)NC(=O)[C@H](CCC(=O)O)NC(=O)[C@@H](NC(=O)[C@H](CCCCN)NC(=O)[C@H](CCCCN)NC(=O)[C@H](CCC(N)=O)NC(=O)[C@H](CC(C)C)NC(=O)[C@@H](N)[C@@H](C)O)[C@@H](C)CC)C(=O)N[C@@H](C)C(=O)N[C@@H](C)C(=O)N[C@@H](CCCCN)C(=O)N[C@@H](Cc1ccc(O)cc1)C(=O)N[C@@H](CCCCN)C(=O)O (H-TLQKKIEEIAAKYK-OH),Ki,[9],Not Active
same,Ki,[10],Not Active
CC[C@H](C)[C@H](N)C(=O)N[C@@H](CO)C(=O)N[C@@H](Cc1c[nH]cn1)C(=O)N[C@@H](CCCCN)C(=O)N[C@@H](CC(=O)O)C(=O)N[C@@H](CCSC)C(=O)N[C@@H](CCC(N)=O)C(=O)N[C@@H](CC(C)C)C(=O)NCC(=O)N[C@@H](CCCN=C(N)N)C(=O)O [ISHKDMQLGR] (H-ISHKDMQLGR-OH),Ki,[1],Not Active
CC[C@H](C)[C@H](N)C(=O)N[C@@H](CO)C(=O)N[C@@H](Cc1cnc[nH]1)C(=O)N[C@@H](CCCCN)C(=O)N[C@@H](CC(=O)O)C(=O)N[C@@H](CCSC)C(=O)N[C@@H](CCC(N)=O)C(=O)N[C@@H](CC(C)C)C(=O)NCC(=O)N[C@@H](CCCNC(=N)N)C(=O)O [ISHKDMQLGR] (H-ISHKDMQLGR-OH),Ki,[3],300 µM
